{
  "source": "paper PMC7641749",
  "about": "(Nucleic Acids Research, 2020)",
  "key": {"DROSHA": {"system": "DROSHA", "assay": "Co-IP of overexpressed DROSHA with ERH", "assay_type": "binding, human", "details": "ectopic DROSHA co-expressed with C-terminal tail of DGCR8", "outline": "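HEK293E cells at 50% confluence were transfected with 5 μg total of Flag-, HA- or myc-tagged plasmids using branched/linear PEI (1:1) and harvested after 2 days. Anti-Flag, anti-HA or protein G-bound anti-myc beads were incubated with lysate 1–2 h at 4°C, washed three times and eluted in SDS buffer for western blot.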"}, "DGCR8": {"system": "DGCR8", "assay": "Co-IP of ERH and DGCR8 in DROSHA knock-out cells", "assay_type": "binding, human", "details": "HCT116 DROSHA knock-out cells", "outline": "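HCT116 wild-type and DROSHA knock-out cells were grown in McCoy's 5A with 9% FBS. Proteins were boiled at 95°C for 5 min, separated on 8–16% Tris–glycine gels and transferred to PVDF. Detection was by infrared imaging or chemiluminescence.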"}, "miR-144–451a": {"system": "miR-144–451a", "assay": "ERH rescue experiment, qRT-PCR", "assay_type": "cell-based, human", "details": "ERH ectopically expressed in ERH-depleted HEK293E cells, shERH, n = 3", "outline": "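HEK293E cells at 50% confluence got shERH (3′UTR-targeting) plasmid with Fugene HD for 48 h, then were trypsinized and counted. 4E5 cells were co-transfected with 2.5 μg total of shERH, pri-miRNA expression plasmid and wild-type or homodimerization-mutant ERH plasmid (1:2:2) using 5 μl Fugene HD. Total RNA was harvested 48 h later for qRT-PCR.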"}},
  "data": [
    {"substance": "Enhancer of Rudimentary Homolog [ERH]", "values": [
      {"measurement": "interaction between DROSHA and ERH", "setting": "DROSHA", "result": "could not detect meaningful interaction"},
      {"measurement": "interaction between ERH and DGCR8", "setting": "DGCR8", "result": "not affected by the absence of DROSHA"},
      {"measurement": "expression of miR-144", "setting": "miR-144–451a", "result": "without significantly altering miR-144 expression"},
      {"measurement": "expression of miR-451a", "setting": "miR-144–451a", "result": "increased the expression of miR-451a"}
    ]}
  ]
}
